# Yeast growth inh = chemicals that inhibit yeast BB579 growth in restrictive medium (lifespan-shortening candidates); S. cerevisiae BB579 growth, OD615, 48 h; inhibition, % at 10 µM; hit rate 0.51% among 140,000; AID 804;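 active means inhibition above a set limit, 3 SD over the mean compound inhibition, cut at about 44% in these data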
#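 controls = amphotericin B 10 µg/mL, positive | assay system = DeaD yeast strain BB579 | schedule = 48 h compound exposure at 30 °C after 4 h preincubation | detection = OD615 turbidity measurement | medium = restrictive CSMM-D medium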
# PostGolgi yeast = growth inhibition of a yeast mutant, post-Golgi transport screen; inhibition, % at 10 µM; AID 739; post-Golgi transport phenotypic cell assay; hit rate 0.9% among 98,000;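 further: yeast cells grown in 1536-well plates; yeast grown about 18 h at 30C before absorbance read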
# Yeast lifespan up = extends the lifespan of yeast | S. cerevisiae growth with nicotinamide, OD615; deaD strain in restrictive glucose medium | inhibition of the nicotinamide effect, % at 10 µM | hit rate 0.68% among 130,000;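 active means inhibition above a set limit, placed 3 SD over the median of all compounds, cut at about 26% in these data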;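 further: 0% = nicotinamide-treated wells and 100% = cells grown without nicotinamide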
#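 Test system – modified budding yeast, DeaD strain · Compound – single dose 10 µM compound, 0.25% DMSO · Times – culture preincubation 4 h, compound exposure 48 h, both 30 °C · Detection – optical density (absorbance) at 615 nm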
# PostGolgi ctrl = growth of the yeast control strain, post-Golgi counter-screen; efflux-deficient yeast background strain, growth absorbance A615, 16 h; inhibition, % at 10 µM; hit rate 5% among 98,000; AID 738
# Starred values were filed as active, the others as inactive; . = not tested or not shown. This excerpt belongs to a sample that is enriched for hits. Unless noted, no stated cut-off is given here; in the data, active means inhibition above about 30%; inactive means the rest.
SMILES,Yeast growth inh,PostGolgi yeast,Yeast lifespan up,PostGolgi ctrl
CCCn1c(SCc2ccc(Cl)cc2)nc2c1c(=O)[nH]c(=O)n2C,-55,19,-9,60*
O=C(CCNS(=O)(=O)c1cccc2nsnc12)NC1CCCc2ccccc21 (centres undefined),-42,14,7,7
CCCCCC(=O)N/N=C(\C)c1ccccn1,-22,-9,-18,8
O=C(NCC(=O)N(c1cccnc1)C(C(=O)NCc1ccco1)c1ccccc1)c1ccco1 (centres undefined),-5,39*,-13,0
CCOC(=O)c1sc(-c2ccc(Br)cc2)cc1N,-64,-4,-12,45*
CCOC(=O)/C(=C\c1cccnc1)C(=O)c1cc(C(C)=O)c(Nc2ccccc2)s1,-52,111*,33*,90*
Cc1ccccc1NC(=O)NCCN1C(=O)C2C3C=CC(C3)C2C1=O (centres undefined),10,-1,-8,-4
Cc1cc(C)cc(C(=O)N(c2ccccn2)C(C)c2ccco2)c1 (centres undefined),-34,0,1,5
COc1ccc(-c2nc3ccccc3n2Cc2ccc(C)cc2)cc1,2,31*,-4,43*
Oc1ccccc1-c1nc(N2CCN(Cc3ccccc3)CC2)c2ccccc2n1,-80,-5,-11,42*
COC(=O)C(C(=O)OC)C(C[N+](=O)[O-])c1ccc(OC)c(OC)c1 (centres undefined),-18,-4,-3,33*
O=C(COC(=O)c1cc(S(=O)(=O)N2CCc3ccccc3C2)ccc1Cl)NCc1ccco1,-21,-4,-11,11
CCOc1ccc(NCc2nnc(SCC(=O)Nc3nc(-c4ccccc4)cs3)n2-c2ccccc2)cc1,-26,.,1,.
COc1ccc(S(=O)(=O)Oc2ccc3c(c2)O/C(=C\c2cccnc2)C3=O)cc1,-82,6,-3,16
Cc1cc(C(=O)NCc2ccccc2Br)no1,-17,6,-5,10
COc1ccccc1-n1cnnc1SC(C)C(=O)Nc1cccc([N+](=O)[O-])c1 (centres undefined),-22,.,-1,.
Cc1ccc(-c2nc3ccc(NS(=O)(=O)c4ccccc4)cc3[nH]2)o1,-4,-3,-2,6
C/C(=N\Nc1ccc(Cl)cc1)c1ccccn1,92*,5,-17,16
Cc1ccc(/C=N/n2c(C3CCCCC3)n[nH]c2=S)o1,-1,.,-2,.
Nc1nc(Cl)cc(N2CCC(c3cc(-c4ccc(Cl)cc4)n[nH]3)CC2)n1,-70,16,-15,102*
COc1cnc(N(C)C)nc1Sc1ccc(Cl)cc1,-41,-5,-15,7
CC(NC(=O)c1ccccc1NC(=O)CSc1nnnn1C)c1ccccc1 (centres undefined),-33,20,-6,33*
NC(=S)N/N=C\c1ccc(-c2cccc(Cl)c2Cl)o1,-33,9,-13,48*
N#Cc1c(Cl)nc(SCc2ccccc2)nc1-c1ccccc1,-7,1,-25,6
O/N=C/c1cn(-c2ccccc2)nc1-c1ccc2c(c1)OCCO2,-36,8,-17,31*
SMILES,Yeast growth inh,PostGolgi yeast,Yeast lifespan up,PostGolgi ctrl
CCCCCc1cc(O)c2c(C)cc(=O)oc2c1,-41,9,-25,61*
Cc1ccc(N/N=C/c2cccnc2)cc1,92*,.,-8,.
COc1ccc2c(c1)c(=O)oc1cc(OCC(=O)NC3CC3)ccc12,-33,10,-10,-6
CCC1CCCCN1C1Sc2ccc(C(=O)OC)cc2NC1=O (centres undefined),-2,8,-5,40*
C=C(C)Cn1c(CCNC(=O)CC)nc2ccccc21,-20,4,-3,15
COc1cc2oc3ccccc3c2cc1N(CC(=O)N(C)C)S(=O)(=O)c1ccc(C)cc1,-1,-3,-1,16
O=[N+]([O-])c1ccc(Oc2cccc(Br)c2)c2ccncc12,-10,8,18,79*
O=C(N/N=C/c1coc2ccccc2c1=O)c1cn(-c2ccccc2)nc1-c1ccccc1,-45,.,28*,.
CCOc1ccccc1NC1c2ccccc2C(=O)N1c1ccc(C)cn1 (centres undefined),-40,-14,8,33*
Cn1c(SCc2ccon2)nc2ccccc2c1=O,-53,22,-17,1
CN(C)c1ccc(N=Nc2ccccc2C(=O)OCC(=O)N2CCCC2)cc1,-20,.,1,.
Cc1nc2sc(C(c3ccc(Cl)cc3)N3CCN(c4ccccc4F)CC3)c(O)n2n1 (centres undefined),-41,2,2,32*
O=C(Oc1ccc(/C=N/O)cc1)c1ccccc1,-30,12,-19,31*
CCCCS(=O)(=O)C(=C1Nc2ccccc2N1)S(=O)(=O)CCCC,-32,12,-4,30*
Cc1nn(-c2ccccc2)c(C)c1/C=N/O,-35,-32,5,27
CCOc1ccc(S(=O)(=O)N2CCN(C(=O)c3cc4c(s3)CCCC4)CC2)cc1,-16,.,-2,.
CC1CCN(S(=O)(=O)c2ccc(F)c(C(=O)O)c2)CC1,-23,4,3,-1
COCCCNC(=O)C1C2C=CC3(CN(Cc4ccc(C)cc4)C(=O)C13)O2 (centres undefined),-42,-7,-2,33*
Cc1ccc(Cl)cc1N1CCN(C(=O)c2cc3c(=O)[nH]c4ccccc4c3n2C)CC1,-30,.,5,.
CCc1c(C)nc2cc(-c3ccc(OC)c(OC)c3)nn2c1N1CCCC1,-8,-4,-32,32*
COc1ccccc1NC(=O)c1cc2n(n1)C(C(F)(F)F)CC(c1ccc3c(c1)OCO3)N2 (centres undefined),-52,12,-29,37*
CCOC(=O)N1CCN(c2ncnc3c2[nH]c2ccc(F)cc23)CC1,-34,-2,-16,7
COC(=O)Nc1ccc(S(=O)(=O)N2CCN(c3ccc(F)cc3)CC2)cc1,-91,-9,-13,38*
Cc1nc(-c2cccc(S(=O)(=O)N3CCCCCC3)c2)cs1,6,-4,3,16
CCOC(=O)c1c(NC(=O)CN2CCN(c3ccc(Cl)cc3)CC2)sc(C)c1C,-19,-10,2,-1
SMILES,Yeast growth inh,PostGolgi yeast,Yeast lifespan up,PostGolgi ctrl
COC(=O)CSc1nc(SCc2ccc(C)cc2)nc2c1CCCC2,-8,-2,-18,8
O=C(COC(=O)c1cccc(C(F)(F)F)c1)NCc1ccccc1,-24,.,2,.
CC1CCCN(c2nc3c(c(=O)[nH]c(=O)n3C)n2CCSc2nc3ccccc3o2)C1 (centres undefined),-21,2,-7,0
CN(C)c1ccc2c(c1)OC(N)=C(C#N)C2c1cccc(F)c1 (centres undefined),-44,-3,-18,37*
CC1(C)CC2CC(C)(CN2C(=S)NC(=O)c2ccccc2Cl)C1 (centres undefined),-37,.,29*,.
COC(=O)c1ccc(Oc2cc(C)nc(NCc3ccccc3)n2)cc1,-28,-8,-18,5
CC1CCc2sc3nc(NCc4ccco4)n4ncnc4c3c2C1 (centres undefined),-10,-12,-9,63*

# Screening data (PubChem BioAssay)
